TRPC4 inh: TRPC4 (mouse) channel inhibition | Q9QUQ5 | HEK293 TRPC4beta/mu-opioid, DAMGO-evoked Fluo4 calcium flux; stronger effect = lower value | 300,000 tested, 0.39% active | B-score at 10 µM;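 active = B-score over 3 SD under the library average, no early fluorescence shift, positive overall ratio signal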
Target sequence (Q9QUQ5 whole entry, looked up): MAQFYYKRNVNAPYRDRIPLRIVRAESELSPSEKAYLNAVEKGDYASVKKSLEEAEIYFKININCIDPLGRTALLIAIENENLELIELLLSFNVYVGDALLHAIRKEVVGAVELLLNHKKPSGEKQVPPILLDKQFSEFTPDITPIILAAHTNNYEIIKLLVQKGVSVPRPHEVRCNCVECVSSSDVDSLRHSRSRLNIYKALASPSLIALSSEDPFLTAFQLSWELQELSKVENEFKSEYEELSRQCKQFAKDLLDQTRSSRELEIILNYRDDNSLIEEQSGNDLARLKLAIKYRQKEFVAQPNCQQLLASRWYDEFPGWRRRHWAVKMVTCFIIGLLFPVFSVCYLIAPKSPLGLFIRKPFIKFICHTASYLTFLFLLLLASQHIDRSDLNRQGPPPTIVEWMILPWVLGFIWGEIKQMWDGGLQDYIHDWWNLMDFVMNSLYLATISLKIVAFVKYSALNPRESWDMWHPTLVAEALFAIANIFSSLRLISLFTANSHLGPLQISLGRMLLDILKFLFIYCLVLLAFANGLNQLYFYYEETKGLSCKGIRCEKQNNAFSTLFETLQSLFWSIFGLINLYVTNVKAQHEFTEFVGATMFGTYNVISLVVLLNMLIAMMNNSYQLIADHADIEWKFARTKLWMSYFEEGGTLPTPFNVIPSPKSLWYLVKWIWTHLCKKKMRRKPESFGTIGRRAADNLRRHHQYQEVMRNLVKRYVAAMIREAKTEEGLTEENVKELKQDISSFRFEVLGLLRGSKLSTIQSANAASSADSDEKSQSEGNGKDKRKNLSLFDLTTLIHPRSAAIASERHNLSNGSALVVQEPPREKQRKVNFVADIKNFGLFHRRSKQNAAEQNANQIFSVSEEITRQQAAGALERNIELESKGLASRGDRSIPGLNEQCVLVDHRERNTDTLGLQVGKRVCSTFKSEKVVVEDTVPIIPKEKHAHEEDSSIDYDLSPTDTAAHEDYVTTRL
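Assay system: TRPC4beta/mu-opioid receptor HEK293 cell line; compound dosing: single concentration per test compound; detection: Fluo4 Ca2+ flux fluorescence; evaluation: per-well B score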
TRPC6 act: activates the mouse TRPC6 cation channel; Q61143; HEK293-TRPC6 membrane potential dye fluorescence; stronger effect = higher value; B-score at 10 µM; 310,000 tested, 0.13% active; AID 2550;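 active = B-score of the integrated fluorescence ratio above library mean plus 3 SD, and starting fluorescence ratio within library mean plus 5 SD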;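 note: higher score means more depolarization so channel activation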
TRPC4 agonist: opens the mouse TRPC4 cation channel; HEK293 TRPC4beta/mu-opioid, Fluo4 calcium fluorescence; stronger effect = higher value; B-score at 10 µM; Q9QUQ5; 310,000 tested, 0.49% active;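 active = B-score above 5 SD of library B-scores, and initial fluorescence ratio not above library mean plus 5 SD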;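 note: positive B-score marks a calcium rise read as TRPC4 activation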
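System: HEK293 cells stably co-expressing mouse TRPC4beta and mu-opioid receptor; Schedule: Fluo4 dye loading 45 min at room temperature, 110 s recording; Detection: Fluo4 fluorescence, kinetic; Evaluation: B-scored integrated calcium fluorescence ratio; Controls: buffer (low) and maximal DAMGO (high).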
Kir21 block: inhibitors of mouse Kir2.1 inward-rectifier potassium channel; AID 1672; B-score at 10 µM; HEK293-Kir2.1, FluxOR thallium flux fluorescence; stronger effect = lower value; P35561; 310,000 tested, 0.85% active;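 active = fluorescence ratio B-score at or below minus 3 SD of library scores, with starting-brightness B-score within 2 SD, cut at about -4.2 in these data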;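 note: channel flux triggered by added potassium and thallium sulfate stimulus; B-score of peak minus minimum fluorescence over baseline after thallium stimulus; more negative B-score means stronger Kir2.1 block with less thallium influx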
TRPC6 inh: blocks the mouse TRPC6 cation channel; HEK293-TRPC6, membrane potential dye, ACh-evoked depolarization; stronger effect = lower value; AID 2553; B-score at 10 µM; 310,000 tested, 1.1% active; Q61143;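 active = B-score under library mean minus 3 SD, initial fluorescence not abnormally high, positive integrated signal ratio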;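 note: B-score derived from integrated fluorescence ratio over the kinetic read; more negative B-score means stronger inhibition of depolarization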
TRPC4 PAM: TRPC4 (mouse) allosteric potentiation; Q9QUQ5; HEK293 TRPC4beta/mu-opioid, DAMGO EC20, Fluo-4 Ca2+ flux; stronger effect = higher value; B-score at 10 µM; 310,000 tested, 0.42% active;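 active = B-score of calcium response area above 5 SD of library B-scores, with initial fluorescence ratio within 5 SD of library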
Of the large screens only hits and unclear results are named; the others gave an inactive call. Only some compounds are listed: those with a hit (about 2.9% of all), similar ones and a draw of the others.

Cc1cccc(C(=O)OC2CCCN(C)C2)c1C (stereo not given)	TRPC4 agonist 95
COc1cccc(OCC(=O)NC2CCCCC2)c1	TRPC4 PAM 31
CCN(C(=O)CSc1nc2nc(C)cc(C)n2n1)C1CCS(=O)(=O)C1 (stereo not given)	none
COc1ccc(-c2cc(C(=O)Nc3cc(Br)ccc3O)no2)cc1	none
O=C(CSc1c2c(nc3cc(Cl)ccc13)CCCC2)NCc1ccco1	Kir21 block -6.5
O=C(CN1C(=O)C2C3CCC(C3)C2C1=O)OCC(=O)c1ccccc1 (stereo not given)	none
COc1ccc(C(CNC(=O)c2cncc(Br)c2)N(C)C)cc1 (stereo not given)	none (no result: TRPC4 inh)
CC1=NNC(=O)/C1=C\c1cn(-c2ccccc2)nc1-c1ccccc1	TRPC4 PAM 10
Cc1ccc(S(=O)(=O)N(CC(=O)Nc2ccc(C(N)=O)cc2)C(=O)N2CCN(C)CC2)cc1	none
Cc1ccc(C(=O)N2CCCC(C(=O)c3cc(F)ccc3F)C2)s1 (stereo not given)	Kir21 block -5
O=C1NC(Cc2ccccc2)C(=O)N1Cc1cc([N+](=O)[O-])cc2c1OCOC2 (stereo not given)	none
Cc1c(N2C(=O)/C(=C/C3CC=CCC3)SC2=S)c(=O)n(-c2ccccc2)n1C (stereo not given)	none
O=C(NCc1csc(-c2ccccc2)n1)c1cc(F)cc2c1OCOC2	none
CCCCCCCNC(=O)C1(CC2CC(c3cccc(Br)c3)=NO2)CCNCC1 (stereo not given)	Kir21 block -11.4
OCC(Cc1ccccc1)NCc1ccccc1C(F)(F)F (stereo not given)	TRPC4 inh -6
N=c1n(CCN2CCCCC2)c2ccccc2n1CC(O)c1cccc(Br)c1 (stereo not given)	Kir21 block -6.8
CCOc1cc(CN2CCc3c([nH]c4ccccc34)C2)ccc1OC	none
CCc1cc(C(c2cccc(OC)c2)N2CCOCC2)c(NC(=O)c2ccccc2)s1 (stereo not given)	TRPC4 inh -6
COCCCN1CCN(C2Cc3ccccc3Sc3ccc(Cl)cc32)CC1 (stereo not given)	none
CCN1CCN(S(=O)(=O)c2c(C)cc(C)cc2C)CC1	TRPC4 PAM 21
O=[N+]([O-])c1ccccc1CN1CCN(Cc2c[nH]c3ccccc23)CC1	TRPC4 inh -7
CCOC(=O)[C@@H]1CCN(Cc2ccccc2)C[C@H]1c1ccccc1	TRPC4 inh -7
Cc1noc(C)c1COC(=O)[C@@H](NC(=O)c1ccccc1Cl)C(C)C	TRPC4 PAM 48
Cc1ccc(C)c(CSCc2nc3ccccc3[nH]2)c1	Kir21 block -8.4
Cc1ccc(OCC(=O)NNC(=S)NC(=O)C(C)(C)C)c(Br)c1	TRPC4 agonist 235
COc1cc(OC)cc(C(=O)N[C@H](C(=O)NCc2ccc(F)cc2)C(C)C)c1	none
O=C(COc1ccc(Cl)cc1[N+](=O)[O-])N1CCCCCC1	none
CCN1CCCC1CNS(=O)(=O)c1ccc(F)c(Cl)c1 (stereo not given)	none
COc1ccc(CCNCC(O)Cn2c3ccccc3c3ccccc32)cc1OC (stereo not given)	Kir21 block -10
CN(C)c1ccc(C(=O)/C=C/c2cccnc2)cc1	none
CCOC(=O)c1c(CN2CCCCC2)n(C)c2cc(Br)c(OC)cc12	none
COc1cccc(-n2sc3c(c2=S)-c2cc(OC)ccc2NC3(C)C)c1	none
CCCCOc1ccc(C(=O)NNC(=S)NC(=O)CC)cc1	TRPC4 agonist 73
CC(C)(C)n1nnnc1C(c1ccncc1)N(Cc1ccccc1)Cc1ccco1 (stereo not given)	TRPC4 PAM 10
CC(C)C[C@H]1CN=C(Nc2ccccc2)N1CCCC1CCCC1	Kir21 block -4.6
CN(C)CCCN(C(=O)c1ccc2c(c1)OCCO2)c1nc2ccc(Cl)cc2s1	Kir21 block -9.9

Screening results (PubChem BioAssay)
